Results on 31 compounds are retold here after ChEMBL document CHEMBL1145033, “2-Amino-3-benzoylthiophene allosteric enhancers of A1 adenosine agonist binding: new 3, 4-, and 5-modifications” (J Med Chem, 2003).

The target in the first assay is T1, Adenosine receptor A1 (Homo sapiens) (UniProt P30542).
T1 sequence (whole entry): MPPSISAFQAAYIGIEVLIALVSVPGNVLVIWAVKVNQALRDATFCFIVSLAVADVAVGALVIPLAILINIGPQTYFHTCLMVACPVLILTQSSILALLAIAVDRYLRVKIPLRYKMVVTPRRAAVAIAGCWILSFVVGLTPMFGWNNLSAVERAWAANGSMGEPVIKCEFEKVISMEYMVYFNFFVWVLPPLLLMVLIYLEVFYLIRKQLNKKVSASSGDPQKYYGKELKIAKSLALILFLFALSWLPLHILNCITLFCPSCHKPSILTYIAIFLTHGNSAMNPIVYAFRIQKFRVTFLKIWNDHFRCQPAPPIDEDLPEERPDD
The assay can be described thus: Inhibition of antagonist [3H]-CPX binding to Adenosine A1 receptor membrane at 100 uM. The method in brief: (§1)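 Human A1AR membranes from CHO cells were incubated with 2 nM [3H]CPX and test agent (100 μM) for 90 min at room temperature. Inhibition of equilibrium antagonist binding was then measured.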
On to `Nc1sc(Br)c(-c2cccc(C(F)(F)F)c2)c1C(=O)c1ccccc1`, for which the inhibition came out at 29%.

The target of the next assay is T1, Adenosine receptor A1 (Homo sapiens). The assay can be described thus: Inhibition of antagonist [3H]CPX binding to Adenosine A1 receptor membrane at 100 uM. In short, it runs like this: as §1
`Cc1sc(N)c(C(=O)c2cccc(C(F)(F)F)c2)c1C` yielded an inhibition of 85%.

Another assay shares this target. The assay can be described thus: Dissociation of [3H]N6-cyclohexyladenosine ([3H]CHA) from CHO-K1 membrane expressing human adenosine A1 receptor after treatment with allosteric enhancer at 100 uM and (R)-PIA.
Take `Cc1ccc(-c2c(-c3ccccc3)sc(N)c2C(=O)Cc2ccccc2)cc1`: the Activity amounted to 1.9%. Still for that read-out and setting: for `Cc1ccc(-c2c(-c3ccccc3)sc(N)c2C(=O)c2ccc3ccccc3c2)cc1` the value was 10.9%.

On to `Nc1sc(Br)c(-c2ccc([N+](=O)[O-])cc2)c1C(=O)c1ccccc1`, for which the Activity came out at 68.3%.

As to `Cc1ccc(-c2c(-c3ccccc3)sc(N)c2C(=O)c2ccc(Cl)cc2)cc1`, the Activity amounted to 8.4%. Same read-out and setting: with `Cc1ccc(-c2c(-c3ccccc3)sc(N)c2C(=O)OCc2cccc(C(F)(F)F)c2)cc1` the figure was 62.6%. Still for that read-out and setting: with `Nc1sc(Br)c(-c2cccc(C(F)(F)F)c2)c1C(=O)c1ccccc1` the figure was 91%; with `Nc1sc(-c2ccccc2)c(-c2ccccc2)c1C(=O)c1cccc(Cl)c1`, 9.4%; with `Nc1sc(-c2ccccc2)c(-c2ccc(Cl)cc2)c1C(=O)c1cccc2ccccc12`, 11.9%.

As to `Nc1sc(-c2ccccc2)c(-c2ccccc2)c1C(=O)c1cccc2ccccc12`, the Activity worked out at 52.3%.

As for `Nc1sc(-c2ccccc2)c(-c2ccc(Cl)cc2)c1C(=O)c1ccc(-c2ccccc2)cc1`, the Activity came out at 10.5%. For the compound `Cc1ccc(-c2c(-c3ccccc3)sc(N)c2C(=O)c2ccc(-c3ccccc3)cc2)cc1`, the Activity was 3.6%. As for `Nc1sc(Br)c(-c2ccc3ccccc3c2)c1C(=O)c1ccccc1`, the Activity is 49.7%. Same read-out and setting: with `Cc1ccc(-c2c(-c3ccccc3)sc(N)c2C(=O)c2ccccc2)cc1` the figure was 13.4%; with `Nc1sc(-c2ccccc2)c(-c2ccccc2)c1C(=O)N(Cc1ccccc1)Cc1ccccc1`, 14.1%; with `Nc1sc(-c2ccccc2)c(-c2ccccc2)c1C(=O)c1ccc(-c2ccccc2)cc1`, 1.5%. The same measure, in the same setting: with `CCOC(=O)c1c(N)sc(-c2ccccc2)c1-c1ccc(Cl)cc1` the figure was 42.1%; with `Nc1sc(-c2ccccc2)c(-c2ccccc2)c1C(=O)c1ccc2ccccc2c1`, 4.2%. The same measure, in the same setting: for `Nc1sc(-c2ccccc2)c(-c2ccccc2)c1C(=O)c1ccccc1` the value was 10.7%; for `Nc1sc(-c2ccccc2)c(-c2ccc(Cl)cc2)c1C(=O)c1ccc(Cl)cc1`, 8.7%. With `Nc1sc(-c2ccccc2)c(-c2ccccc2)c1C(=O)OCc1ccccc1`, the Activity stood at 18.6%. Still for that read-out and setting: with `Nc1sc(-c2ccccc2)c(-c2ccccc2)c1C(=O)c1ccc(Cl)cc1` the figure was 10.8%.

As to `Nc1sc(-c2ccccc2)c(-c2ccc(Cl)cc2)c1C(=O)c1ccccc1`, the Activity came to 5.6%. The same measure, in the same setting: for `Nc1sc(Br)c(-c2cccc([N+](=O)[O-])c2)c1C(=O)c1ccccc1` the value was 21.8%; for `Cc1sc(N)c(C(=O)c2cccc(C(F)(F)F)c2)c1C`, 19%; for `Nc1sc(Br)c(-c2ccc(C(F)(F)F)cc2)c1C(=O)c1ccccc1`, 80.4%. The same measure, in the same setting: for `Nc1sc(Br)c(-c2ccc(-c3ccccc3)cc2)c1C(=O)c1ccccc1` the value was 42.7%; for `CCOC(=O)c1c(N)sc(Br)c1-c1cccc([N+](=O)[O-])c1`, 26%; for `Nc1sc(-c2ccccc2)c(-c2ccccc2)c1C(=O)OCc1cccc(C(F)(F)F)c1`, 48%. Same read-out and setting: with `Nc1sc(-c2ccccc2)cc1C(=O)OCc1ccccc1` the figure was 8%. In the case of `Cc1ccc(-c2c(-c3ccccc3)sc(N)c2C(=O)c2cccc(Cl)c2)cc1`, the Activity is 8.1%. Still for that read-out and setting: for `N#Cc1ccc(-c2c(Br)sc(N)c2C(=O)c2ccccc2)cc1` the value was 20.3%.

For another assay, the target named is T2, Adenosine receptor A1 (Homo sapiens, UniProt P30542).
T2 sequence (P30542 whole entry): T1 sequence (whole entry)
The assay can be described thus: Effective dose as dissociation of [3H]N6-cyclohexyladenosine ([3H]CHA) from CHO-K1 membrane after treatment with allosteric enhancer and (R)-PIA.
Consider `Nc1sc(Br)c(-c2cccc(C(F)(F)F)c2)c1C(=O)c1ccccc1`, for which the EC50 was determined as 6.36 µM.
